≈ marks a conversion by molar mass, not a printed value.
Experiments:
Homo sapiens = species on record: Homo sapiens; test: Stabilization of 5'Dabcyl/3'FAM labeled human telomeric sequence G-quadruplex DNA assessed as increase in melting temperature at 2.5 uM pretreated for 5 mins at 30 degreeC followed by 5 mins incubation at 95 degreeC by fluorescence assay
Outline: (§1)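 FRET melting in LiP buffer (10 mM LiOH, 50 mM KCl, pH 7.0 with H3PO4), ex 488 nm, em 520 nm. Samples were held 5 min at 30 °C, heated at 1 °C/min to 95 °C, held 5 min, then re-annealed. Tm came from first derivatives; ΔTm = shift with ligand at 2.5; at least three runs.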

[1] = Stabilization of 5'Dabcyl/3'FAM labeled duplex DNA (unknown origin) assessed as increase in melting temperature at 2.5 uM pretreated for 5 mins at 30 degreeC followed by 5 mins incubation at 95 degreeC by fluorescence assay; outline: as §1
[2] = target: DNA topoisomerase 2-alpha (Homo sapiens, UniProt P11388); test: Inhibition of human topoisomerase-2alpha-mediated relaxation of supercoiled pBR322 DNA after 1 hr by ethidium bromide staining based agarose gel electrophoresis
Outline: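 Supercoiled pBR322 was incubated with compound (0.5–100) and 1 U human topoisomerase IIα in enzyme buffer for 1 h at 37 °C. Reactions were stopped with Tris/EDTA/NaCl loading buffer (pH 8.0) and run on 1% agarose in TAE with 0.1% SDS (4.9 V/cm, 90 min), then stained with ethidium bromide. IC50 is the concentration reducing relaxation activity by 50%.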

Thermus aquaticus = test: Inhibition of Thermus aquaticus DNA polymerase-mediated amplification of fragment of pBR322 by PCR
Outline: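 PCR amplification of a pBR322 fragment by Taq polymerase with increasing compound (0.25–40) for 25 cycles: 94 °C, 58 °C and 72 °C, 30 s each. Products were run on 2% agarose in 0.5X TBE (4.2 V/cm, 1.5 h) and stained with ethidium bromide. IC50 is the concentration halving activity; MIC is the lowest concentration that suppresses activity.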

Chain of DNA topoisomerase 2-alpha (P11388 whole entry): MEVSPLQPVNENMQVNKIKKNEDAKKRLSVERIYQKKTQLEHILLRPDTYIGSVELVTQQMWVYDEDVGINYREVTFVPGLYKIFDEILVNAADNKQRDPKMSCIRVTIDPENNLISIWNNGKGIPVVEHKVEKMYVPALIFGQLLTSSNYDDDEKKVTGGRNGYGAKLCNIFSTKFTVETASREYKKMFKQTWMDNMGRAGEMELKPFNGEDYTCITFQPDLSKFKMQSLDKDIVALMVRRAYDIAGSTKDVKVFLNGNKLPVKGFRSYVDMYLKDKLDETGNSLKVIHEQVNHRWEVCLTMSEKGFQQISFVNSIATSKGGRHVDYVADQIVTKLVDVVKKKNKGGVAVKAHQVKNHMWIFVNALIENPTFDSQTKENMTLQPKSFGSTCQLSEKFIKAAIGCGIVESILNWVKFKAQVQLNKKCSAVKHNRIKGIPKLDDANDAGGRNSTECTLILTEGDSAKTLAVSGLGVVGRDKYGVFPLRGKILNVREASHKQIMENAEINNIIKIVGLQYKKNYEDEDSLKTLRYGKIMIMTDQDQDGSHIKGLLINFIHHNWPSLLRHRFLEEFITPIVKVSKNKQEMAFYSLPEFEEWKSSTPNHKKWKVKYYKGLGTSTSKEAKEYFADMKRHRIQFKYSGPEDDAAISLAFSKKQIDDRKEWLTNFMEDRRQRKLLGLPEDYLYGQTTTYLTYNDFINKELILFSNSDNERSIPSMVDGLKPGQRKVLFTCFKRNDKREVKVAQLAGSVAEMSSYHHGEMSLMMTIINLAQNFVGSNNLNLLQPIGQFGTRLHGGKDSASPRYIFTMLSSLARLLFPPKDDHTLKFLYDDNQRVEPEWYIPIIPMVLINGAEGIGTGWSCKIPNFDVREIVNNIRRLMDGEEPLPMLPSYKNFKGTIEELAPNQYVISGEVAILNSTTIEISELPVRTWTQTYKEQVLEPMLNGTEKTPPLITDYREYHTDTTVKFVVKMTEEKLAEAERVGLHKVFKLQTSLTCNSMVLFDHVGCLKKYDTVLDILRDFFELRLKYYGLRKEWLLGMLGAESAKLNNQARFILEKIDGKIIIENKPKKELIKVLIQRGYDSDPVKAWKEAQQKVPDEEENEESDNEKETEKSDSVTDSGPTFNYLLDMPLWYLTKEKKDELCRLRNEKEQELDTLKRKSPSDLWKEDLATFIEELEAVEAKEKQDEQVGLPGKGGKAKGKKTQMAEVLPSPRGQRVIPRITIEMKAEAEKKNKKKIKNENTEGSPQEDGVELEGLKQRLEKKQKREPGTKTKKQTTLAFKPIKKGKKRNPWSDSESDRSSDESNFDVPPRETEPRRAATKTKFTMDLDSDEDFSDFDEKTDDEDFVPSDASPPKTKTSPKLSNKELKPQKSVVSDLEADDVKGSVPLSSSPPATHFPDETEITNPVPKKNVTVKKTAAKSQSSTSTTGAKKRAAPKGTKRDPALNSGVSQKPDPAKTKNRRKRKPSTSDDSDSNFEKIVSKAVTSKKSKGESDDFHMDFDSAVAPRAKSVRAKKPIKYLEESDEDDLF

Row | Structure (SMILES) | ΔTm (Homo sapiens) [°C] | ΔTm [1] [°C] | IC50 [2] [µM] | MIC (Thermus aquaticus) [µM]
1 | COc1ccc(CNCCCN2C(=O)c3ccc4c5c(ccc(c35)C2=O)C(=O)N(CCCNCCCCNCCCN)C4=O)c(OC)c1OC | 13.1 | 12.6 | – | –
2 | COc1ccccc1CNCCCN1C(=O)c2ccc3c4c(ccc(c24)C1=O)C(=O)N(CCCNCCCNCCCN)C3=O | 16.3 | 12.2 | – | –
3 | COc1ccccc1CNCCCN1C(=O)c2ccc3c4c(ccc(c24)C1=O)C(=O)N(CCCNCc1ccccc1OC)C3=O | 20.5 | 8.4 | 6 | 10 (≈ 6.21 µg/mL)

— ChEMBL document CHEMBL4004831, “Naphthalene diimide-polyamine hybrids as antiproliferative agents: Focus on the architecture of the polyamine chains” (Eur J Med Chem, 2017)
